Converted amounts (≈) assume the structure as drawn. The source made the active and inactive calls. The rule behind the calls is not given here.

The MIC is the lowest concentration found to suppress growth. A word on the inhibition in vivo: it is the percentage by which the read-out fell short of the control.

In one test the test system is Klebsiella aerogenes. The test is described as follows: Antibacterial activity against Klebsiella aerogenes assessed as diameter of growth inhibition zone at 2 mg/ml at 37 degC after 24 hrs by agar well diffusion method. The class given is functional. The conditions noted are these: read-out: DIZ. In general terms: A growth-free zone around the sample is the usual read-out of agar diffusion tests.
On to `O=c1oc2ccc(Br)cc2cc1-c1csc(N2N=C(c3ccc(Br)cc3)C[C@@]2(O)C(F)(F)F)n1`, for which the zone of inhibition at 2000 µg/mL turned out to be 10.5 mm.

`O=c1oc2ccccc2cc1-c1csc(N2N=C(c3ccc(F)cc3)C[C@@]2(O)C(F)(F)F)n1`: the zone of inhibition at 2000 µg/mL is 12.1 mm.

With `O=c1oc2ccc(Br)cc2cc1-c1csc(N2N=C(c3ccc(F)cc3)C[C@@]2(O)C(F)(F)F)n1`, the zone of inhibition at 2000 µg/mL turned out to be 11 mm.

In another test the test system is Proteus mirabilis. As to the kind of experiment: Antibacterial activity against Proteus mirabilis assessed as growth inhibition at 37 degC after overnight incubation by agar well diffusion method. The class given is functional.
Settings: not given
As for `O=c1oc2ccccc2cc1-c1csc(N2N=C(c3ccc(F)cc3)C[C@@]2(O)C(F)(F)F)n1`, the MIC came to 4 mg/L (≈ 8.41 µM).

Another test relates to Bacillus subtilis. The test is described as follows: Antibacterial activity against Bacillus subtilis assessed as diameter of growth inhibition zone at 2 mg/ml at 37 degC after 24 hrs by agar well diffusion method. Format: functional.
Settings: not given
On to `O=c1oc2ccc(Br)cc2cc1-c1csc(N2N=C(c3ccc(Br)cc3)C[C@@]2(O)C(F)(F)F)n1`, for which the “diameter of the inhibition zone (DIZ)” value is “inactive”.

Staying with this test, now noted: read-out: DIZ.
`O=c1oc2ccccc2cc1-c1csc(N2N=C(c3ccc(F)cc3)C[C@@]2(O)C(F)(F)F)n1`: the zone of inhibition at 2000 µg/mL was determined as 12 mm.

Consider `O=c1oc2ccc(Br)cc2cc1-c1csc(N2N=C(c3ccc(F)cc3)C[C@@]2(O)C(F)(F)F)n1`, for which the zone of inhibition at 2000 µg/mL came to 12.4 mm.

The subject of a further test is Proteus mirabilis. As to the kind of experiment: Antibacterial activity against Proteus mirabilis assessed as diameter of growth inhibition zone at 2 mg/ml at 37 degC after 24 hrs by agar well diffusion method. The class given is functional.
Settings: not given
`O=c1oc2ccc(Br)cc2cc1-c1csc(N2N=C(c3ccc(Br)cc3)C[C@@]2(O)C(F)(F)F)n1`: the “diameter of the inhibition zone (DIZ)” value was “inactive”.

Regarding `O=c1oc2ccc(Br)cc2cc1-c1csc(N2N=C(c3ccc(F)cc3)C[C@@]2(O)C(F)(F)F)n1`, the “diameter of the inhibition zone (DIZ)” value is “inactive”.

Still in this test, the particulars now being: read-out: DIZ.
For `O=c1oc2ccccc2cc1-c1csc(N2N=C(c3ccc(F)cc3)C[C@@]2(O)C(F)(F)F)n1`, the zone of inhibition at 2000 µg/mL came to 17 mm.

In a further test the test system is Staphylococcus epidermidis. The test is described as follows: Antibacterial activity against Staphylococcus epidermidis assessed as diameter of growth inhibition zone at 2 mg/ml at 37 degC after 24 hrs by agar well diffusion method. Format: functional. To be noted: read-out: DIZ.
As for `O=c1oc2ccc(Br)cc2cc1-c1csc(N2N=C(c3ccc(Br)cc3)C[C@@]2(O)C(F)(F)F)n1`, the zone of inhibition at 2000 µg/mL worked out at 13.1 mm.

In the case of `O=c1oc2ccccc2cc1-c1csc(N2N=C(c3ccc(F)cc3)C[C@@]2(O)C(F)(F)F)n1`, the zone of inhibition at 2000 µg/mL came out at 14 mm.

Regarding `O=c1oc2ccc(Br)cc2cc1-c1csc(N2N=C(c3ccc(F)cc3)C[C@@]2(O)C(F)(F)F)n1`, the zone of inhibition at 2000 µg/mL is 14 mm.

The next test relates to Staphylococcus aureus. As to the kind of experiment: Antibacterial activity against Staphylococcus aureus assessed as growth inhibition at 37 degC after overnight incubation by agar well diffusion method.
Settings: not given
The class given is functional.
As to `O=c1oc2ccc(Br)cc2cc1-c1csc(N2N=C(c3ccc(Br)cc3)C[C@@]2(O)C(F)(F)F)n1`, the MIC was 128 mg/L (≈ 208 µM).

`O=c1oc2ccccc2cc1-c1csc(N2N=C(c3ccc(F)cc3)C[C@@]2(O)C(F)(F)F)n1`: the MIC worked out at 32 mg/L (≈ 67.3 µM).

Regarding `O=c1oc2ccc(Br)cc2cc1-c1csc(N2N=C(c3ccc(F)cc3)C[C@@]2(O)C(F)(F)F)n1`, the MIC was 128 mg/L (≈ 231 µM).

The next test relates to Klebsiella aerogenes. The test is described as follows: Antibacterial activity against Klebsiella aerogenes assessed as growth inhibition at 37 degC after overnight incubation by agar well diffusion method.
Settings: not given
The class given is functional.
For `O=c1oc2ccc(Br)cc2cc1-c1csc(N2N=C(c3ccc(Br)cc3)C[C@@]2(O)C(F)(F)F)n1`, the minimal inhibitory concentration (MIC) amounted to 512 mg/L (≈ 832 µM).

As to `O=c1oc2ccccc2cc1-c1csc(N2N=C(c3ccc(F)cc3)C[C@@]2(O)C(F)(F)F)n1`, the MIC came out at 8 mg/L (≈ 16.8 µM).

Take `O=c1oc2ccc(Br)cc2cc1-c1csc(N2N=C(c3ccc(F)cc3)C[C@@]2(O)C(F)(F)F)n1`: the MIC stood at 256 mg/L (≈ 462 µM).

A further test concerns Staphylococcus epidermidis. The test is described as follows: Antibacterial activity against Staphylococcus epidermidis assessed as growth inhibition at 37 degC after overnight incubation by agar well diffusion method. The class given is functional.
Settings: not given
As to `O=c1oc2ccc(Br)cc2cc1-c1csc(N2N=C(c3ccc(Br)cc3)C[C@@]2(O)C(F)(F)F)n1`, the minimum inhibitory concentration (MIC) was determined as 512 mg/L (≈ 832 µM).

Consider `O=c1oc2ccccc2cc1-c1csc(N2N=C(c3ccc(F)cc3)C[C@@]2(O)C(F)(F)F)n1`, for which the minimal inhibitory concentration (MIC) is 64 mg/L (≈ 135 µM).

For `O=c1oc2ccc(Br)cc2cc1-c1csc(N2N=C(c3ccc(F)cc3)C[C@@]2(O)C(F)(F)F)n1`, the MIC was determined as 64 mg/L (≈ 115 µM).

The next test relates to Pseudomonas aeruginosa. The test is described as follows: Antibacterial activity against Pseudomonas aeruginosa assessed as diameter of growth inhibition zone at 2 mg/ml at 37 degC after 24 hrs by agar well diffusion method.
Settings: not given
Format: functional.
`O=c1oc2ccc(Br)cc2cc1-c1csc(N2N=C(c3ccc(Br)cc3)C[C@@]2(O)C(F)(F)F)n1`: the “diameter of the inhibition zone (DIZ)” value was “inactive”.

As for `O=c1oc2ccc(Br)cc2cc1-c1csc(N2N=C(c3ccc(F)cc3)C[C@@]2(O)C(F)(F)F)n1`, the “diameter of the inhibition zone (DIZ)” value was “inactive”.

The test is the same for the next values; noted with them: read-out: DIZ.
As to `O=c1oc2ccccc2cc1-c1csc(N2N=C(c3ccc(F)cc3)C[C@@]2(O)C(F)(F)F)n1`, the zone of inhibition at 2000 µg/mL came to 7.87 mm.

The test system of the next test is Rattus norvegicus. As to the kind of experiment: Antiinflammatory activity in Wistar albino rat assessed as inhibition of carrageenan-induced paw edema at 50 mg/kg, po administered 30 mins prior to carrageenan challenge measured after 2 hrs by plethysmometer analysis. The class given is functional.
Settings: not given
A digest of the protocol: (§1)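 Male Wistar albino rats, 200-250 g, five per group, fasted from 12 h before and during the test. Compounds were given orally at 50 mg/kg 30 min before sub-plantar injection of 0.1 ml 1% carrageenan in 0.9% saline into the left hind paw. Tween 80 vehicle controls. Paw volume was read by plethysmometer up to the tibiotarsal mark at 0-4 h. Results are mean ± SEM and % inhibition, ANOVA and Dunnett's test.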
On the technique in general: In the carrageenan paw model, swelling and tenderness develop within hours.
In the case of `O=c1oc2ccccc2cc1-c1csc(N2N=C(c3ccc(F)cc3)C[C@@]2(O)C(F)(F)F)n1`, the inhibition in vivo at 50 mg/kg came out at 56.7%.

In another test the test system is Rattus norvegicus. As to the kind of experiment: Antiinflammatory activity in Wistar albino rat assessed as inhibition of carrageenan-induced paw edema at 50 mg/kg, po administered 30 mins prior to carrageenan challenge measured after 3 hrs by plethysmometer analysis. Format: functional.
Settings: not given
In a few lines: as §1
For `O=c1oc2ccccc2cc1-c1csc(N2N=C(c3ccc(F)cc3)C[C@@]2(O)C(F)(F)F)n1`, the inhibition in vivo at 50 mg/kg was found to be 22.3%.

For a further test, the system named is Escherichia coli. As to the kind of experiment: Antibacterial activity against Escherichia coli assessed as diameter of growth inhibition zone at 2 mg/ml at 37 degC after 24 hrs by agar well diffusion method. Format: functional. The conditions noted are these: read-out: DIZ.
Take `O=c1oc2ccc(Br)cc2cc1-c1csc(N2N=C(c3ccc(Br)cc3)C[C@@]2(O)C(F)(F)F)n1`: the zone of inhibition at 2000 µg/mL was found to be 10 mm.

As for `O=c1oc2ccccc2cc1-c1csc(N2N=C(c3ccc(F)cc3)C[C@@]2(O)C(F)(F)F)n1`, the zone of inhibition at 2000 µg/mL is 13 mm.

For the compound `O=c1oc2ccc(Br)cc2cc1-c1csc(N2N=C(c3ccc(F)cc3)C[C@@]2(O)C(F)(F)F)n1`, the zone of inhibition at 2000 µg/mL was determined as 11 mm.

For a further test, the system named is Rattus norvegicus. The test is described as follows: Antiinflammatory activity in Wistar albino rat assessed as inhibition of carrageenan-induced paw edema at 50 mg/kg, po administered 30 mins prior to carrageenan challenge measured after 1 hr by plethysmometer analysis. Format: functional.
Settings: not given
A digest of the protocol: as §1
Regarding `O=c1oc2ccccc2cc1-c1csc(N2N=C(c3ccc(F)cc3)C[C@@]2(O)C(F)(F)F)n1`, the inhibition in vivo at 50 mg/kg worked out at 74.7%.

Another test concerns Pseudomonas aeruginosa. As to the kind of experiment: Antibacterial activity against Pseudomonas aeruginosa assessed as growth inhibition at 37 degC after overnight incubation by agar well diffusion method. The class given is functional.
Settings: not given
Turning to `O=c1oc2ccccc2cc1-c1csc(N2N=C(c3ccc(F)cc3)C[C@@]2(O)C(F)(F)F)n1`, the MIC stood at 32 mg/L (≈ 67.3 µM).

A further test concerns Rattus norvegicus. The test is described as follows: Antiinflammatory activity in Wistar albino rat assessed as inhibition of carrageenan-induced paw edema at 50 mg/kg, po administered 30 mins prior to carrageenan challenge measured after 4 hrs by plethysmometer analysis. The class given is functional.
Settings: not given
In a few lines:
as §1
On to `O=c1oc2ccccc2cc1-c1csc(N2N=C(c3ccc(F)cc3)C[C@@]2(O)C(F)(F)F)n1`, for which the inhibition in vivo at 50 mg/kg was determined as 18%.

The next test deals with Bacillus subtilis. The test is described as follows: Antibacterial activity against Bacillus subtilis assessed as growth inhibition at 37 degC after overnight incubation by agar well diffusion method. The class given is functional.
Settings: not given
`O=c1oc2ccccc2cc1-c1csc(N2N=C(c3ccc(F)cc3)C[C@@]2(O)C(F)(F)F)n1`: the MIC came to 512 mg/L (≈ 1080 µM).

For `O=c1oc2ccc(Br)cc2cc1-c1csc(N2N=C(c3ccc(F)cc3)C[C@@]2(O)C(F)(F)F)n1`, the minimal inhibitory concentration (MIC) was 512 mg/L (≈ 924 µM).

A further test concerns Staphylococcus aureus. As to the kind of experiment: Antibacterial activity against Staphylococcus aureus assessed as diameter of growth inhibition zone at 2 mg/ml at 37 degC after 24 hrs by agar well diffusion method. To be noted: read-out: DIZ. Format: functional.
With `O=c1oc2ccc(Br)cc2cc1-c1csc(N2N=C(c3ccc(Br)cc3)C[C@@]2(O)C(F)(F)F)n1`, the zone of inhibition at 2000 µg/mL is 2.03 mm.

As for `O=c1oc2ccccc2cc1-c1csc(N2N=C(c3ccc(F)cc3)C[C@@]2(O)C(F)(F)F)n1`, the zone of inhibition at 2000 µg/mL amounted to 3.96 mm.

Regarding `O=c1oc2ccc(Br)cc2cc1-c1csc(N2N=C(c3ccc(F)cc3)C[C@@]2(O)C(F)(F)F)n1`, the zone of inhibition at 2000 µg/mL amounted to 1.87 mm.

Another test concerns Escherichia coli. As to the kind of experiment: Antibacterial activity against Escherichia coli assessed as growth inhibition at 37 degC after overnight incubation by agar well diffusion method. The class given is functional.
Settings: not given
Regarding `O=c1oc2ccc(Br)cc2cc1-c1csc(N2N=C(c3ccc(Br)cc3)C[C@@]2(O)C(F)(F)F)n1`, the MIC was determined as 256 mg/L (≈ 416 µM).

As for `O=c1oc2ccccc2cc1-c1csc(N2N=C(c3ccc(F)cc3)C[C@@]2(O)C(F)(F)F)n1`, the MIC was 2 mg/L (≈ 4.21 µM).

In the case of `O=c1oc2ccc(Br)cc2cc1-c1csc(N2N=C(c3ccc(F)cc3)C[C@@]2(O)C(F)(F)F)n1`, the MIC was determined as 512 mg/L (≈ 924 µM).
